One series addresses T1, Endothelin-1 receptor (Rattus norvegicus, UniProt P26684).
T1 sequence (P26684 whole entry): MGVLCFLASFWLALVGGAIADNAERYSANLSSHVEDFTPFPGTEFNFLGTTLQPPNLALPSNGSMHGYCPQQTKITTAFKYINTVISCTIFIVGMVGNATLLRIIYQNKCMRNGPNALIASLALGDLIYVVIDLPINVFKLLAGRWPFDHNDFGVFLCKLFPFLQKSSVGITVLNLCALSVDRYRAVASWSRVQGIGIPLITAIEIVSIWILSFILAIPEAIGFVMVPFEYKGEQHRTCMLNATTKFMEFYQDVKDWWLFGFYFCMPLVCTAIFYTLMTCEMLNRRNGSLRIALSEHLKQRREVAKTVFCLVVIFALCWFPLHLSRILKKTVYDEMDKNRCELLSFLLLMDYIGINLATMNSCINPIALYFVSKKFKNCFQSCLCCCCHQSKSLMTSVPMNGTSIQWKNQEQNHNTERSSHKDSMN
Put plainly: Binding affinity towards endothelin A receptor in prolactin secreting rat pituitary cells using [125I]ET1 as radioligand. The class given is cell-based, Pituitary gland cell. The method in brief: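 Membranes from rat MMQ pituitary cells (predominantly ETA), kept at 4 °C and stored in Tris/NaCl/MgCl2 buffer pH 7.4 with protease inhibitors. Bound ligand separated by vacuum filtration on glass fiber. Nonspecific binding defined with 1 μM ET-1.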

The target of series [1] is T2, Endothelin receptor type B (Sus scrofa, UniProt P35463).
T2 sequence (P35463 whole entry): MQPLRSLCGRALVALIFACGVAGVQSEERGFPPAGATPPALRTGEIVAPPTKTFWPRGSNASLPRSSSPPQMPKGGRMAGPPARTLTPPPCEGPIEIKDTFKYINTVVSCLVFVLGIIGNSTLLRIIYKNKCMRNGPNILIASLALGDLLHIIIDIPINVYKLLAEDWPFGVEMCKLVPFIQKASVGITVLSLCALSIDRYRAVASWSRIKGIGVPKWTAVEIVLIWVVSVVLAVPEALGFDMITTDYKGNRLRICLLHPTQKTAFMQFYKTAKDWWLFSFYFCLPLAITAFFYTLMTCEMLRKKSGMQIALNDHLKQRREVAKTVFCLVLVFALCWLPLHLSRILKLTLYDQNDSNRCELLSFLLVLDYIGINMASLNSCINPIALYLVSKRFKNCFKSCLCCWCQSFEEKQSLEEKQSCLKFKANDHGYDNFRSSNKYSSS
Put plainly: Binding affinity towards endothelin B receptor in porcine cerebellar tissue using [125I]-ET-1 as radioligand. Put shortly: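 Membranes from porcine cerebellar tissue (ETB), kept at 4 °C and stored in Tris/NaCl/MgCl2 buffer pH 7.4 with protease inhibitors. Bound and free separated by glass-fiber filtration. Nonspecific binding measured with 1 μM ET-1.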

Series [2] in a line: Maximum concentration of compound in plasma administered orally to rats. The class given is ADME, organism-based. Set-up: route oral. The note with it: rat, po. The method in brief:
(§1)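 Male Sprague–Dawley rats, n = 4 per group. Vehicle: ethanol:propylene glycol:D5W (20:30:50) with 1 mol equiv NaOH. Dosing: 5 mg/kg iv jugular bolus, or 10 mg/kg oral gavage. Tail-vein plasma sampled 0.1 (iv only) to 12 h and analyzed by HPLC after extraction. Trapezoidal AUC extrapolated to infinity. F from dose-corrected oral versus iv AUC.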

Series [3] is described as follows: Area under curve was determined in portal blood of rat when administered intradermally. The class given is ADME, organism-based. Set-up: concentration or dose not given beside the values. The note with it: in the assay text read “intraduodenally” for “intradermally”. The method in brief:
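Male Sprague–Dawley rats (~225 g), fasted overnight and anesthetized with inactin (100 mg/kg ip). Pylorus ligated; carotid and portal vein catheterized. Intraduodenal dose 10 mg/kg at t = 0. Portal blood drawn at 10, 30 and 60 min; drug measured by HPLC-UV at 226 nm against plasma standards (0.01–50 μg/mL). AUC calculated by trapezoidal rule.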

Series [4] is described as follows: Oral bioavailability in rat. The class given is ADME, organism-based. The note with it: in vivo. Put shortly:
as §1

Series [5] is described as follows: Time taken to decrease the plasma concentration to half of the maximum concentration when compound was administered intravenously in rats. The class given is ADME, organism-based. The following applies: rat, iv. Put shortly:
as §1

Series [6] can be described thus: Area under curve was determined in carotid blood of rat when administered intraduodenally. Details: concentration or dose not given beside the values.

A word on the IC50: it is the concentration at which inhibition is half-maximal. As usually defined, the Cmax is the peak of the concentration-time curve. In general, AUC refers to the area under the concentration-time curve, a measure of exposure. The term bioavailability denotes dose-corrected exposure relative to a reference, in per cent. In general, half-life refers to how long it takes for the measured level to halve.

On to `CCCCN(CCCC)C(=O)CN1C[C@H](c2ccc3c(c2)OCCO3)[C@@H](C(=O)O)[C@@H]1c1ccc(OC)cc1`, for which, on Endothelin-1 receptor, the 50% inhibitory concentration (IC50) was 0.0008 µM.

Turning to `CCCN(C)C(=O)CN1C[C@H](c2ccc(OC)cc2)[C@@H](C(=O)O)[C@@H]1c1ccc(OC)cc1`, the IC50 in series [1] is 16 µM; on Endothelin-1 receptor, 0.176 µM.

For the compound `CCCCN(CCCC)C(=O)CN1C[C@H](c2cccnc2)[C@@H](C(=O)O)[C@@H]1c1ccc(OC)cc1`, the IC50 is > 100 µM in series [1] and 0.93 µM on Endothelin-1 receptor.

For the compound `CCCN(C)C(=O)CN1C[C@H](c2ccc3ccccc3c2)[C@@H](C(=O)O)[C@@H]1c1ccc(OC)cc1`, the IC50 in series [1] came to 25 µM; on Endothelin-1 receptor, 2.3 µM.

For `CCCN(C)C(=O)CN1C[C@H](c2cccc3ccccc23)[C@@H](C(=O)O)[C@@H]1c1ccc(OC)cc1`, the 50% inhibitory concentration (IC50) was 32 µM in series [1] and 2.3 µM on Endothelin-1 receptor.

Turning to `CCCCN(CCCC)C(=O)CN1C[C@H](c2cccc(F)c2)[C@@H](C(=O)O)[C@@H]1c1ccc(OC)cc1`, the 50% inhibitory concentration (IC50) came out at 16 µM in series [1] and 0.005 µM at Endothelin-1 receptor.

On to `CCCCN(CCCC)C(=O)CN1C[C@H](c2ccc3c(c2)CCO3)[C@@H](C(=O)O)[C@@H]1c1ccc(OC)cc1`, for which, in series [2], the peak level (Cmax) was 1500 ng/mL. The AUC is 8830 ng·h/mL in series [3] and 3000 ng·h/mL in series [6]. The compound further returned a bioavailability in series [4] of 33%. This compound showed a half-life in series [5] of 1.1 h. In addition, the values for the 50% inhibitory concentration (IC50) (in series [1]; on Endothelin-1 receptor) were 2.6 µM and 0.0006 µM, respectively.

`CCCN(C)C(=O)CN1C[C@H](c2cccc3occc23)[C@@H](C(=O)O)[C@@H]1c1ccc(OC)cc1` yielded an IC50 in series [1] of 34 µM.

For the compound `CCCCN(CCCC)C(=O)CN1C[C@H](c2ccc(F)cc2)[C@@H](C(=O)O)[C@@H]1c1ccc(OC)cc1`, the IC50 in series [1] was determined as 77 µM; on Endothelin-1 receptor it was 0.014 µM.

Regarding `CCCN(C)C(=O)CN1C[C@H](c2ccccc2)[C@@H](C(=O)O)[C@@H]1c1ccc(OC)cc1`, the IC50 in series [1] is > 100 µM.

As for `CCCN(C)C(=O)CN1C[C@H](c2cccc(OC)c2)[C@@H](C(=O)O)[C@@H]1c1ccc(OC)cc1`, at Endothelin-1 receptor, the concentration for half-maximal inhibition (IC50) is 1.7 µM.

Regarding `CCCCN(CCCC)C(=O)CN1C[C@H](c2ccc3c(c2)CCC3)[C@@H](C(=O)O)[C@@H]1c1ccc(OC)cc1`, the IC50 on Endothelin-1 receptor stood at 0.0015 µM.

Turning to `CCCCN(CCCC)C(=O)CN1C[C@H](c2ccc(F)c(F)c2)[C@@H](C(=O)O)[C@@H]1c1ccc(OC)cc1`, the figures for the IC50 (in series [1]; at Endothelin-1 receptor) were 17 µM and 0.0015 µM, respectively.

For the compound `CCCCN(CCCC)C(=O)CN1C[C@H](c2ccc(OC)cc2OC)[C@@H](C(=O)O)[C@@H]1c1ccc(OC)cc1`, the IC50 in series [1] was determined as 48 µM; on Endothelin-1 receptor, 0.0037 µM.

`CCCCN(CCCC)C(=O)CN1C[C@H](c2ccc3ccoc3c2)[C@@H](C(=O)O)[C@@H]1c1ccc(OC)cc1` yielded a Cmax in series [2] of 4700 ng/mL. Besides, the area under the curve (AUC) in series [3] is 9000 ng·h/mL; in series [6], 6170 ng·h/mL. Moreover, the bioavailability in series [4] came to 38%. The same compound had a half-life in series [5] of 4.7 h. Moreover, the concentration for half-maximal inhibition (IC50) in series [1] worked out at 5 µM; at Endothelin-1 receptor, 0.0007 µM.

With `CCCN(C)C(=O)CN1C[C@H](c2ccc3cc[nH]c3c2)[C@@H](C(=O)O)[C@@H]1c1ccc(OC)cc1`, the values for the 50% inhibitory concentration (IC50) (in series [1]; at Endothelin-1 receptor) were 35 µM and 5.1 µM, respectively.

For the compound `CCCCN(CCCC)C(=O)CN1C[C@H](c2ccc3c(c2)OCO3)[C@@H](C(=O)O)[C@@H]1c1ccc(OC)cc1`, the Cmax in series [2] stood at 3200 ng/mL. The exposure (AUC) was 10700 ng·h/mL in series [3] and 5830 ng·h/mL in series [6]. The same compound registered a bioavailability in series [4] of 68%. Moreover, the half-life in series [5] is 3.5 h.

As for `CCCN(C)C(=O)CN1C[C@H](c2ccc(OC)cc2OC)[C@@H](C(=O)O)[C@@H]1c1ccc(OC)cc1`, the IC50 was found to be 72 µM in series [1] and 0.407 µM on Endothelin-1 receptor.

For the compound `CCCN(C)C(=O)CN1C[C@H](c2ccc(F)c(F)c2)[C@@H](C(=O)O)[C@@H]1c1ccc(OC)cc1`, the values for the IC50 (in series [1]; at Endothelin-1 receptor) were 35 µM and 0.31 µM, respectively.

On to `CCCN(C)C(=O)CN1C[C@H](c2ccc3c(c2)OCC3)[C@@H](C(=O)O)[C@@H]1c1ccc(OC)cc1`, for which the IC50 in series [1] was 6.4 µM; at Endothelin-1 receptor, 0.137 µM.

Consider `CCCCN(CCCC)C(=O)CN1C[C@H](c2ccc3occc3c2)[C@@H](C(=O)O)[C@@H]1c1ccc(OC)cc1`, for which the Cmax in series [2] was 1600 ng/mL. Also, the figures for the AUC in series [3] and in series [6] were 4000 ng·h/mL and 2330 ng·h/mL, respectively. In series [4], the bioavailability stood at 39%. Moreover, the half-life in series [5] is 3.2 h. For the same compound, the IC50 in series [1] turned out to be 5.1 µM; on Endothelin-1 receptor it was 0.0005 µM.

With `CCCN(C)C(=O)CN1C[C@H](c2ccc3c(c2)CCO3)[C@@H](C(=O)O)[C@@H]1c1ccc(OC)cc1`, the half-inhibitory concentration (IC50) in series [1] was 19 µM; on Endothelin-1 receptor it was 0.13 µM.

For `CCCCN(CCCC)C(=O)CN1C[C@H](c2cccc3occc23)[C@@H](C(=O)O)[C@@H]1c1ccc(OC)cc1`, the IC50 is 11 µM in series [1] and 0.002 µM on Endothelin-1 receptor.

Take `CCCN(C)C(=O)CN1C[C@H](c2ccc3c(c2)OCCO3)[C@@H](C(=O)O)[C@@H]1c1ccc(OC)cc1`: the IC50 in series [1] was determined as 35 µM; at Endothelin-1 receptor, 0.13 µM.

In series [2], `CCCCN(CCCC)C(=O)CN1C[C@H](c2ccc3c(c2)OCC3)[C@@H](C(=O)O)[C@@H]1c1ccc(OC)cc1` came in with a Cmax of 4000 ng/mL. Besides, the values for the AUC in series [3] and in series [6] were 12200 ng·h/mL and 6170 ng·h/mL, respectively. In series [4], this compound had a bioavailability of 68%. The half-life in series [5] is 4.7 h. For the same compound, the IC50 worked out at 0.96 µM in series [1] and 0.001 µM at Endothelin-1 receptor.

Turning to `CCCN(C)C(=O)CN1C[C@H](c2ccc3ccoc3c2)[C@@H](C(=O)O)[C@@H]1c1ccc(OC)cc1`, the figures for the IC50 (in series [1]; on Endothelin-1 receptor) were 13 µM and 0.258 µM, respectively.

Take `CCCCN(CCCC)C(=O)CN1C[C@H](c2ccc(OC)cc2)[C@@H](C(=O)O)[C@@H]1c1ccc(OC)cc1`: the IC50 in series [1] is 4.1 µM; at Endothelin-1 receptor, 0.0013 µM.

`CCCN(C)C(=O)CN1C[C@H](c2ccc3c(c2)CCC3)[C@@H](C(=O)O)[C@@H]1c1ccc(OC)cc1`: the concentration for half-maximal inhibition (IC50) in series [1] was determined as 11 µM; on Endothelin-1 receptor, 0.31 µM.

With `CCCN(C)C(=O)CN1C[C@H](c2ccc(OC)c(OC)c2)[C@@H](C(=O)O)[C@@H]1c1ccc(OC)cc1`, the values for the IC50 (in series [1]; at Endothelin-1 receptor) were 31 µM and 0.73 µM, respectively.

Source of the values: ChEMBL document CHEMBL1130287, “Potent and selective non-benzodioxole-containing endothelin-A receptor antagonists” (J Med Chem, 1997).
